Bioassay records as filed in PubChem BioAssay.
RanGTP-Imp inh – inhibitors of RanGTP-importin-beta interaction, primary screen, biochemical, FRET, CFP-Ran, YFP-importin-beta, homogeneous. cell-free CFP-Ran/YFP-importin-beta FRET ratio. inhibition, % (no concentration beside the values). 300,000 tested, 1.1% active. AID 2216;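 active means more than half of the replicate wells show a fall in the fluorescence ratio signal beyond about 16%, limit read from the data, passing the limit was not always enough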;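 further: 0% = DMSO wells and 100% = Ran loaded with GDP instead of GTP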
EBV gp42 inh – blocks Epstein-Barr virus glycoprotein 42 binding | Fluorescence polarization binding assay, mP read-out | inhibition, % (tested at 21.74 µM) | 220,000 tested, 0.42% active
Target sequence (Q1HVG2 whole entry, looked up): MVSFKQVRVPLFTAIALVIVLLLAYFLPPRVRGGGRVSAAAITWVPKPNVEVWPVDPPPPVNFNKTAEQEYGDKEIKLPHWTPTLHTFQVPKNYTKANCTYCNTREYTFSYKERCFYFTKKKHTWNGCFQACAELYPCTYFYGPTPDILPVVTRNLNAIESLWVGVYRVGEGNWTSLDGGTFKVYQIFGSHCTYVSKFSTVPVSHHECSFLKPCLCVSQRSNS
Runt-SMMHC FRET – inhibitors of human RUNX1 Runt domain binding to CBFb-SMMHC; inhibition, % at 20 µM; AID 1434; 220,000 tested, 0.74% active; Cerulean-Runt/Venus-CBFb-SMMHC FRET ratio 530/480, 1 h; Q01196+Q13951;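 active means mean inhibition across duplicate retests at 20 µM reaching about 50%, limit read from the data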;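 further: 0% = DMSO wells and 100% = wells with excess untagged CBFb-SMMHC; inhibitors lower the FRET ratio by blocking Runt binding to CBFb-SMMHC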
Runt-CBFb FRET – Runt domain-CBFb interaction inhibition. Cerulean-Runt/Venus-CBFb FRET ratio 530/480, 1 h. inhibition, % at 20 µM. 220,000 tested, 0.46% active;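 active means inhibition over about 50% at 20 µM in the single-dose screen, limit read from the data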;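 further: 0% = DMSO wells and 100% = excess unlabeled CBFb competitor control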
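Assay system: Cerulean-Runt domain fusion protein, energy donor; Signal: fluorescence energy transfer, 422 nm excitation, 530/480 nm emission; Timing: 1 h compound exposure, room temperature; Control set: unlabeled CBFb; Medium: Tris buffer pH 7.5 with salts and BSA; Compound: single test concentration of 20 µM, 1% DMSO final; Probe or stimulus: Venus-CBFb 100 nM.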
MEX-5 binding – C. elegans MEX-5 TCR-2 RNA binding activity. Q9XUB2. MEX-5/FITC-TCR2 RNA binding, fluorescence polarization; stronger effect = lower value. activity score (negative = inhibition of binding), % at 10 µM. 300,000 tested, 0.38% active;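 active means inhibition past about -25% in most replicates, and total fluorescence under double the plate's negative control median, limit read from the data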;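 further: 0% = DMSO and -100% = 5 µM competing unlabeled TCR2 RNA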
Target sequence (Q9XUB2 whole entry, looked up): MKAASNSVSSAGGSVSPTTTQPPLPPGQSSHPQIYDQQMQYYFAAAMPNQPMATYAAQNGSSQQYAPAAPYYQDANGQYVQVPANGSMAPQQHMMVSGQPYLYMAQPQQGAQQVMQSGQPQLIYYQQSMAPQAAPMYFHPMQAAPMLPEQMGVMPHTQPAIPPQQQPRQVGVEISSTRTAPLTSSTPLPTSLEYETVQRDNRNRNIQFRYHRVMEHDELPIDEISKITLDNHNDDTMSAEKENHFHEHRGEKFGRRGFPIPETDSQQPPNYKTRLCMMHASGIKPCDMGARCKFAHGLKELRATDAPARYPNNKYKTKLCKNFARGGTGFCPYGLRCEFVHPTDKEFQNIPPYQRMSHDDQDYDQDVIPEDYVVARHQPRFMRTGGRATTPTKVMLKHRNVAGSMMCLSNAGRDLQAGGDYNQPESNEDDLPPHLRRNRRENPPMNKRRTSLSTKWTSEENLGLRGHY
PKD1 kinase inh – PKD1 (human) kinase inhibition | Q15139 | PKD1 kinase fluorescence polarization assay | inhibition, % (test concentration not listed) | 200,000 tested, 0.056% active | AID 797
Starred values were filed as active, the others as inactive; · = no result shown. Most compounds without a hit are left out; they make up all but 2% or so of the library. Unless noted, no stated cut-off is given here; in the data, active means inhibition above about 50%; inactive means the rest.

SMILES | RanGTP-Imp inh | EBV gp42 inh | Runt-SMMHC FRET | Runt-CBFb FRET | MEX-5 binding | PKD1 kinase inh
CCOc1cc(/C=C2\COc3ccccc3C2=O)cc(Br)c1OCC(=O)N(C)C | 2.3 | · | · | · | 1.0 | ·
CCCc1ccc2oc(C(=O)NCCCN3CCOCC3)c(C)c2c1 | 0.8 | · | · | · | 1.4 | ·
CC(C)(C)NCCOc1ccc2ccccc2c1 | 31.7* | -4.9 | -4.1 | 1.9 | -3.1 | -6.5
COCCCNC(=S)NCCNc1nc2c(C)c(C)ccc2cc1C#N | · | -1.9 | 64.4* | 32.4 | · | -8.1
OCC(Cc1ccccc1)Nc1c2ccccc2nc2ccccc12 (stereo not drawn) | 117.6* | 15.9 | 59.3* | 60.6* | -1.9 | -8.2
COc1ccc(/C=N/n2cnc3c([nH]c4ccccc43)c2=O)cc1COc1ccccn1 | -3.9 | -6.9 | -0.2 | · | -1.3 | -1.5
CN(CC(=O)NCCc1ccc(S(N)(=O)=O)cc1)S(=O)(=O)c1ccc(Br)s1 | -0.2 | · | · | · | -0.6 | ·
Fc1ccc(Nc2nc(N/N=C/c3ccco3)nc(N3CCCCC3)n2)cc1 | -3.6 | -14.5 | -3.9 | -2.9 | 1.5 | -1.2
O=C(O)C(F)=C1c2ccccc2-c2ccccc21 | 5.2 | · | · | · | 0.5 | ·
CC(C)OC(=O)CC(=O)CSc1nc2c(cc1C#N)CCCCC2 | 25.7* | 1.8 | 70.7* | 35.2 | -0.5 | -2.8
Cc1nc(N2CCN(C(=O)c3ccco3)CC2)c(C#N)c2c1CCCC2 | 4.6 | · | · | · | 1.6 | ·
O=C(CSc1nc(-c2ccco2)cc(C(F)(F)F)n1)NCCN1CCOCC1 | -1.3 | -0.4 | 5.4 | 0.8 | 1.0 | -9.7
COc1ccc(C2=CC3=C(Br)C(=O)C(C)(OC(=O)c4ccc(Cl)nc4)C(=O)C3=CO2)cc1 (stereo not drawn) | -4.9 | 19.4 | 1.8 | 1.9 | -30.3* | ·
Cc1cc(N2C(=O)C(O)=C(C(=O)c3ccc(C)o3)C2c2cccs2)no1 (stereo not drawn) | 9.2 | -16.0 | -2.4 | 4.8 | 0.4 | -4.6
Cc1ccnc(N2C(=O)c3cccc4c([N+](=O)[O-])ccc(c34)C2=O)c1 | -17.6 | 66.8* | -26.1 | -7.4 | -21.2 | -10.6
COCCCNC(=S)NCCCNc1nc2cc(C)cc(C)c2cc1C#N | -8.8 | -14.8 | 65.9* | 20.2 | 0.4 | -1.6
CCCCNC(=O)C1c2ccccc2Oc2ccccc21 | 22.5* | -9.8 | 1.0 | 2.2 | 1.8 | 7.6
COc1ccc(-c2cc(C(F)(F)F)c(C#N)c(=O)[nH]2)cc1 | 49.4* | -17.9 | 105.0* | 45.0 | -3.0 | ·
Cn1cc(/C=C2\SC(=S)N(NC(=O)c3cccc(Cl)c3)C2=O)c2ccccc21 | · | 164.9* | -65.5 | -27.4 | · | ·
CCn1nc(NC(=O)c2cccs2)c2cc3ccccc3nc21 | 38.8* | -13.5 | 24.0 | 13.8 | -2.8 | 0.8
Cc1ccc(CC2SC(N=C(N)N)=NC2=O)cc1 (stereo not drawn) | 2.3 | · | · | · | -0.9 | ·
CC(=O)Nc1sc2c(c1C#N)CCN(Cc1ccccc1)C2 | 75.3* | · | · | · | -10.8 | ·
CN=c1scc(C)n1/N=C/c1ccc(O)c(O)c1O | 2.0 | -12.2 | 17.4 | 44.5 | -32.1* | 9.5
Cc1ccc(C(=O)Nn2c(N)c(S(=O)(=O)c3ccc(C)cc3)c3nc4ccccc4nc32)cc1 | -3.7 | 23.4 | 6.4 | -1.7 | -4.9 | 4.7
Oc1c(/C=N/c2ccccn2)sc2ccccc12 | 22.6* | -55.4 | 15.8 | 9.7 | 4.2 | ·
SMILES | RanGTP-Imp inh | EBV gp42 inh | Runt-SMMHC FRET | Runt-CBFb FRET | MEX-5 binding | PKD1 kinase inh
CCNC(=S)Nc1nc2c(cc1C(=O)OCC)CCCC2 | 0.5 | -10.0 | -5.6 | -1.6 | 0.2 | 9.0
O=C1Nc2ccc(S(=O)(=O)NCC3CCCO3)c3cccc1c23 (stereo not drawn) | -2.8 | -0.3 | 21.5 | 15.8 | -0.1 | -10.9
COc1cc2c(cc1OC)C(COc1cc(C)cc(C)c1)N(C(C)=O)CC2 (stereo not drawn) | -2.0 | · | · | · | 2.2 | ·
Cc1ccc(CNC(=O)c2ccc(-n3cccc3)cc2)cc1 | 4.1 | 51.5* | -6.5 | 0.6 | 0.0 | -7.1
O=C(c1ccc(Cl)cc1)C1C2C(=O)N(c3ccccc3)C(=O)C2C2CCCN21 (stereo not drawn) | -30.2 | 81.3* | -27.2 | -2.2 | -29.5* | 1.5
Cc1ccc(C23CC4CC(CC(CC(=O)N5CCOCC5)(C4)C2)C3)cc1 | 24.7* | 0.4 | -15.3 | -3.9 | 0.4 | 7.4
COC(=O)C1=C(C)NC2=C(C(=O)CC(C)(C)C2)C1c1ccccn1 (stereo not drawn) | 8.4 | -6.4 | 123.0* | 70.5* | -2.7 | 0.9
CN(C)CCCNc1c2ccccc2nc2ccccc12 | 107.6* | · | · | · | 2.7 | ·
Cc1cc(NCc2ccccn2)n2c(nc3ccccc32)c1C#N | 96.5* | -14.7 | · | · | -1.5 | 6.4
CC(=O)Nc1ccc(Cl)cc1C1COC(=O)C1=N (stereo not drawn) | 19.3* | -6.6 | -8.5 | -5.6 | -0.2 | -10.8
COc1ccc(/C=C2\CCc3c2nc2ccccc2c3C(=O)O)cc1OC | -25.8 | 8.4 | 81.6 | 9.8 | -4.9 | ·
COc1cccc(-c2nc(CS(=O)(=O)CC(=O)N3CCOCC3)c(C)o2)c1 | -0.6 | · | · | · | 2.3 | ·
Cc1nc2ncnn2c(N2CCCC(C(=O)Nc3ccccc3Br)C2)c1C (stereo not drawn) | -4.6 | 3.8 | -0.1 | 0.6 | -0.1 | -0.3
CCOc1ccc2oc(C(=O)N3CCN(c4ccccc4OCC)CC3)c(C)c2c1 | 0.6 | · | · | · | -0.7 | ·
CCCOc1c(Br)cc(C2C3=C(CCCC3=O)N(C)C3=C2C(=O)CCC3)cc1OC | 106.9* | 5.1 | 79.2* | -1.9 | -0.8 | -5.8
Cc1cc(C)c2c(N)c3ccccc3nc2n1 | 134.8* | -6.8 | 77.9* | 10.9 | -3.3 | 14.3
Cn1c(=O)[nH]c(=O)c2c1nc(SCCN1CCCCC1)n2Cc1ccccc1 | 9.7 | -3.6 | -0.8 | -0.8 | -0.1 | 4.4
COCCNc1cc(C)c(C#N)c2nc3ccccc3n12 | 24.7* | 4.0 | 44.3 | 17.4 | 2.5 | -4.6
CN(C)c1ccc(/C=N/NC2=NS(=O)(=O)c3ccccc32)cc1 | 1.5 | · | · | · | -41.2* | ·
CCN(CC)CCN(Cc1cc2cc3c(cc2[nH]c1=O)OCCO3)C(=S)NC | -9.5 | · | · | · | 0.8 | ·
Cc1cccc(C)c1OCC(=O)Nc1ccc2c(c1)C(=O)NC2=O | 7.4 | · | · | · | 0.4 | ·
CCN(CC(=O)Nc1c(F)cccc1F)C(=O)c1ccc(COc2ccccc2)cc1 | -0.9 | · | · | · | 0.6 | ·
Cc1ccc2cc3c(N)c4c(C)ccc(C)c4nc3nc2c1 | 2.5 | 147.8* | -26.5 | -17.3 | -4.2 | 3.5
COc1ccccc1N1N=C(c2ccc([N+](=O)[O-])cc2)CC1c1ccccc1 (stereo not drawn) | -2.5 | · | · | · | 2.2 | ·
CCOC(=O)c1cc2c(=O)n3cccc(C)c3nc2n(Cc2cccnc2)c1=N | · | · | · | · | · | -0.9
